In ChEMBL document CHEMBL4732225, “Identification of a new class of HBV capsid assembly modulator” (Bioorg Med Chem Lett, 2021):

What was measured:
[1] = Metabolic stability in human microsomes assessed as intrinsic clearance; type: ADME, Microsome
[2] = Plasma clearance in Sprague-Dawley rat at 5 mg/kg, po or 1.25 mg/kg, iv; type: ADME, organism-based
Procedure, shortened: (§1)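 Sprague-Dawley rats, n = 3. Oral dose 5 mg/kg in 70% PEG400 vehicle; IV dose 1.25 mg/kg in saline vehicle.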

[3] = Volume of distribution at steady state in Sprague-Dawley rat at 5 mg/kg, po or 1.25 mg/kg, iv; type: ADME, organism-based; details: in vivo, read-out: Vdss; procedure, shortened: as §1
[4] = Half life in Sprague-Dawley rat at 5 mg/kg, po or 1.25 mg/kg, iv; type: ADME, organism-based; details: in vivo; procedure, shortened: as §1
[5] = Cmax in Sprague-Dawley rat at 5 mg/kg, po; type: ADME, organism-based; set-up: route oral, dose 5 mg/kg; details: in vivo; procedure, shortened: as §1
[6] = Tmax in Sprague-Dawley rat at 5 mg/kg, po; type: ADME, organism-based; details: in vivo; procedure, shortened: as §1
[7] = AUC (0 to infinity) in Sprague-Dawley rat at 5 mg/kg, po; type: ADME, organism-based; set-up: time infinity, route oral, dose 5 mg/kg; details: in vivo; procedure, shortened: as §1
[8] = Oral bioavailability in Sprague-Dawley rat at 5 mg/kg; type: ADME, organism-based; details: in vivo; procedure, shortened: as §1
[9] = Ratio of drug level in liver to plasma in Sprague-Dawley rat at 5 mg/kg, po or 1.25 mg/kg, iv; type: ADME, organism-based; details: liver and plasma; procedure, shortened: as §1
[10] = Volume of distribution at steady state in Beagle dog at […], po or 1 mg/kg, iv; type: ADME, organism-based, Canis lupus familiaris; details: in vivo, dose 2.5 mg/kg, read-out: Vdss
[11] = Half life in Beagle dog at […], po or 1 mg/kg, iv; type: ADME, organism-based, Canis lupus familiaris; details: in vivo, dose 2.5 mg/kg
[12] = Cmax in Beagle dog at […], po; type: ADME, organism-based, Canis lupus familiaris; set-up: route oral, dose 2.5 mg/kg; details: in vivo
[13] = Tmax in Beagle dog at […], po; type: ADME, organism-based, Canis lupus familiaris; details: in vivo, dose 2.5 mg/kg
[14] = AUC (0 to infinity) in Beagle dog at […], po; type: ADME, organism-based, Canis lupus familiaris; set-up: route oral, time infinity, dose 2.5 mg/kg; details: in vivo
[15] = Oral bioavailability in Beagle dog at […]; type: ADME, organism-based, Canis lupus familiaris; details: in vivo, dose 2.5 mg/kg

SMILES | CLint scaled [1] | also measured
O=C(Nc1cccc(Cl)c1)N1CCc2[nH]nc(-c3cocn3)c2C1 | 50 mL/min/kg | 
C[C@H]1Cc2[nH]nc(-c3cscn3)c2CN1C(=O)Nc1ccc(F)c(Br)c1 | 24 mL/min/kg | 
C[C@H]1Cc2c(c(-c3cccs3)nn2C)CN1C(=O)Nc1cccc(Cl)c1 | 146 mL/min/kg | 
C[C@@H]1Cc2[nH]nc(-c3ccccc3)c2CN1C(=O)Nc1cccc(Cl)c1 | 43 mL/min/kg | 
C[C@H]1Cc2[nH]nc(-c3cccs3)c2CN1C(=O)Nc1cccc(Cl)c1 | 17 mL/min/kg | 
O=C(Nc1cccc(Cl)c1)N1CCc2[nH]nc(-c3cccs3)c2C1 | 356 mL/min/kg | 
O=C(Nc1cccc(Cl)c1)N1CCc2[nH]nc(-c3cscn3)c2C1 | 33 mL/min/kg | 
C[C@H]1Cc2[nH]nc(-c3cscn3)c2CN1C(=O)Nc1cccc(Cl)c1 | 20 mL/min/kg | 
O=C(Nc1cccc(Cl)c1)N1CCc2[nH]nc(-c3nccs3)c2C1 | 53 mL/min/kg | 
O=C(Nc1cccc(Cl)c1)N1CCc2[nH]nc(-c3ccsc3)c2C1 | 160 mL/min/kg | 
CC[C@H]1Cc2[nH]nc(-c3ccccc3)c2CN1C(=O)Nc1cccc(Cl)c1 | 22 mL/min/kg | 
Cc1cc(NC(=O)N2Cc3c(-c4cscn4)n[nH]c3C[C@@H]2C)ccc1F | 14 mL/min/kg | 
C[C@H]1Cc2[nH]nc(-c3cscn3)c2CN1C(=O)Nc1ccnc(Br)c1F | 12 mL/min/kg | 
C[C@H]1Cc2[nH]nc(-c3cscn3)c2CN1C(=O)Nc1ccc(F)c(C#N)c1 | 13 mL/min/kg | clearance [2]: 30.7 mL/min/kg; Vd [3]: 2.97 L/kg; half-life [4]: 2.28 h; Cmax [5]: 73 ng/mL; Tmax [6]: 6 h; AUC(0-inf) [7]: 1030 ng·h/mL; bioavailability [8]: 38%; Kp [9]: 17; Vd [10]: 3 L/kg; half-life [11]: 2.17 h; Cmax [12]: 472 ng/mL; Tmax [13]: 1 h; AUC [14]: 1620 ng·h/mL; F [15]: 73%
C[C@H]1Cc2[nH]nc(-c3ccccc3)c2CN1C(=O)Nc1cccc(Cl)c1 | 15 mL/min/kg | 
C[C@H]1Cc2[nH]nc(-c3cscn3)c2CN1C(=O)Nc1ccc(F)c(Cl)c1 | 21 mL/min/kg | 
